Published values collected from several papers.
Protocols differ between the studies behind these lines.
Target: Ephrin type-A receptor 2 (EPHA2, Homo sapiens, UniProt P29317)

| SMILES | observed | action | technique | concentration | endpoint | value |
| --- | --- | --- | --- | --- | --- | --- |
| CS(=O)(=O)N1CCCC(NC(=O)[C@H](CCC2CCCCC2)NC(=O)c2ccc(CNc3ncnc4c3nnn4-c3ccccc3)cc2)C1 (stereo partly drawn) | cell-free assay | – | competition with immobilised ligand | 0.1 µM | remaining binding | 100% |
| O=C(Nc1cnn(-c2csc(C(=O)NC3COC3)c2)c1)Nc1ccccc1Cl | enzyme activity | inhibitor | – | 5 µM | remaining activity | 101% |
| O=C(N1CCS(=O)(=O)CC1)N1C[C@H](c2ccc(OC(F)(F)F)cc2)C[C@H](c2nc(C3CC3)no2)C1 | cell-free assay | – | competition with immobilised ligand | 1 µM | remaining binding | 100% |
| CCCS(=O)(=O)Nc1ccc(F)c(C(=O)c2c[nH]c3ncc(-c4ccc(Cl)cc4)cc23)c1F | enzyme activity | inhibitor | – | 1 µM | inhibition | < 10% |
| O=C1Nc2ccc(Cl)cc2C1=Cc1cc(Cl)c(O)c(Cl)c1 | cell-free assay | – | – | 0.5 µM | remaining signal | 95% |
| O=C(Nc1ccc(Oc2ccc(F)cc2)cc1)N1CCc2ncccc2[C@H]1c1ccc(F)cc1 | cell-free assay | – | competition with immobilised ligand | 1 µM | remaining binding | 100% |
| COc1cc2nccc(Oc3ccc(NC(=O)Nc4ccc(F)cc4F)c(F)c3)c2cc1OC | thermal stability | – | DSF | 10 µM | ΔTm | 5 to 10 °C |
| COc1cc(/C=C/C(=O)CC(=O)/C=C/c2ccc(O)c(OC)c2)ccc1O | enzyme activity | inhibitor | – | 1 µM | activity vs control | 104% |
| Cc1nccc(COC(=O)N2C[C@@H]3[C@@H](CNC(=O)c4ccc5[nH]nnc5c4)[C@@H]3C2)n1 | cell-free assay | – | competition with immobilised ligand | 1 µM | remaining binding | 92% |
| O=C(Nc1cnn(-c2csc(C(=O)NC3COC3)c2)c1)Nc1c(F)cccc1Cl | enzyme activity | inhibitor | – | 5 µM | remaining activity | 97.9% |
| O=C(NC[C@@H]1[C@H]2CN(C(=O)OCc3cc(C(F)(F)F)cc(C(F)(F)F)c3)C[C@@H]12)c1ccc2[nH]nnc2c1 | cell-free assay | – | competition with immobilised ligand | 1 µM | remaining binding | 79% |
| N#CCCc1ccc2c(c1)-c1[nH]c3ccc([N+](=O)[O-])cc3c1CC(=O)N2 | cell-free assay | – | – | 0.5 µM | remaining signal | 93.6% |
| Cc1cnc(NC2CCOCC2)nc1-n1cnc(C(=O)NC(CN)c2cc(F)cc(Cl)c2)c1 (stereo not drawn) | enzyme activity | inhibitor | radiometric | 1 µM | remaining activity | 101% |
| Cc1ccc(C(=O)Nc2ccc(CN3CCN(C)CC3)c(C(F)(F)F)c2)cc1C#Cc1cnc2cccnn12 | cell-free assay | – | – | 23.5 nM | remaining signal | 8.9% |
| CC(C)(C)c1nc(-c2cccc(NS(=O)(=O)c3c(F)cccc3F)c2F)c(-c2ccnc(N)n2)s1 | enzyme activity | inhibitor | radiometric | 1 µM | remaining activity | 133% |
| Cn1c(=O)n(-c2ccc(C(C)(C)C#N)cc2)c2c3cc(-c4cnc5ccccc5c4)ccc3ncc21 | enzyme activity | inhibitor | – | 10 µM | remaining activity | 110% |
| CCN(CC)CCNC(=O)c1c(C)[nH]c(/C=C2\C(=O)Nc3ccc(F)cc32)c1C | enzyme activity | inhibitor | – | 10 µM | inhibition | 52% |
| O=C(CSc1nc2nccnc2c(=O)n1CCc1ccccc1)Nc1nccs1 | enzyme activity | inhibitor | – | 10 µM | inhibition | 8% |
| Cc1ccc(Nc2nccc(N(C)c3ccc4c(C)n(C)nc4c3)n2)cc1S(N)(=O)=O | enzyme activity | inhibitor | – | 0.3 µM | inhibition | -2% |
| CNCc1ccccc1-c1csc([C@H](C)Nc2nc(C)nc3cc(OC)c(OC)cc23)c1 | cell-free assay | – | competition with immobilised ligand | 1 µM | remaining binding | 80% |
| COc1cc(Nc2cnc(C#N)c(O[C@H](C)CN(C)C)n2)ncc1-c1cnn(C)c1 | enzyme activity | inhibitor | radiometric | 10 µM | remaining activity | 24% |
| COc1ccc2c(O[C@@H]3C[C@H]4C(=O)N[C@]5(C(=O)O)CC5/C=C\CCCCC[C@H](NC(=O)OC5CCCC5)C(=O)N4C3)cc(-c3csc(NC(=O)C(C)C)n3)nc2c1C (stereo partly drawn) | cell-free assay | – | competition with immobilised ligand | 1 µM | remaining binding | 80% |
| CNC(=O)c1cc2c(Oc3ccc(NC(=O)C4(C(=O)Nc5ccc(F)cc5)CC4)cc3)ccnc2cc1OC | enzyme activity | inhibitor | radiometric | 1 µM | inhibition | 96% |
| COc1cc2ncnc(Nc3ccc(Oc4ccccc4)c(C)c3C)c2cc1OC | enzyme activity | inhibitor | – | 1 µM | inhibition | 2% |
| COc1ccc2c(c1)O[C@@H](c1ccc(OC)c(OC)c1)C[C@H]2NC(=O)C1(c2ccc3c(c2)OC(F)(F)O3)CC1 | cell-free assay | – | competition with immobilised ligand | 1 µM | remaining binding | 95% |
| CNC(=O)c1cc(Oc2ccc(NC(=O)Nc3ccc(Cl)c(C(F)(F)F)c3)cc2)ccn1 | enzyme activity | inhibitor | – | 0.3 µM | inhibition | 23% |
| CN(c1ncccc1CNc1nc(Nc2ccc3c(c2)CC(=O)N3)ncc1C(F)(F)F)S(C)(=O)=O | enzyme activity | inhibitor | – | 1 µM | inhibition | 29.7% |
| Cc1cc(NC(=O)c2cccc3cc(-c4cccc5[nH]nc(N)c45)ccc23)ccc1F | enzyme activity | inhibitor | – | 0.1 µM | activity vs control | 103% |
| O=C1NC(=O)c2cc(Nc3ccc(F)cc3)c(Nc3ccc(F)cc3)cc21 | cell-free assay | – | – | 0.5 µM | remaining signal | 94.3% |
| CC(C)(C)C(=O)c1sc(NC2CCCCC2)nc1N | enzyme activity | inhibitor | – | 10 µM | remaining activity | 106% |
